Test results from BindingDB's records for doi:10.1021/jm00031a021 (Tap Pharmaceuticals, 1994).
Where a SMILES comes first, the peptide text is derived from it. [ ]: non-standard residue; d: D form. The star is where a group is joined. Propanoyl(3-(4-F-phenyl)) = O=C(CCc1ccc(F)cc1)*; Propanoyl(3-(4-Cl-Ph)) = O=C(CCc1ccc(Cl)cc1)*; d1Nal = N[C@H](Cc1cccc2ccccc12)C(=O)O; Lys(iPr) = CC(C)NCCCC[C@H](N)C(=O)O; NMeY = CN[C@@H](Cc1ccc(O)cc1)C(=O)O; Nicotinoyl = O=C(c1cccnc1)*

Target: T1, Gonadotropin-releasing hormone receptor (Rattus norvegicus, UniProt P30969)
T1 sequence (P30969 whole entry): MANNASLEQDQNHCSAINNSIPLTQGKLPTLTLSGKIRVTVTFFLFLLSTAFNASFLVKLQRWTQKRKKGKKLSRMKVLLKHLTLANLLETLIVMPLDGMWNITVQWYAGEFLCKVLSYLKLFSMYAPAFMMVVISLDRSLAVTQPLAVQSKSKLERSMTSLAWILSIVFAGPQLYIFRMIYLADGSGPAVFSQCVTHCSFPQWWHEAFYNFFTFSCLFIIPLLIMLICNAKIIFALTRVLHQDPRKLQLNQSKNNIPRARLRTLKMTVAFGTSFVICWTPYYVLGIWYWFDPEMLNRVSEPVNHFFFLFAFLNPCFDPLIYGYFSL
Experiment: Inhibition of the in vitro binding of [125I]-labeled leuprolide to the rat pituitary luteinizing hormone releasing hormone (LHRH) receptor.
Outline: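 Rat pituitary LHRH receptor binding with 125I-labeled leuprolide as radioligand. pKI is the negative log of the analogue concentration inhibiting 50% of tracer binding. Compounds tested as TFA salts.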

Row | Ki [nM] | Compound
1 | 0.076 | CCNC(=O)[C@@H]1CCCN1C(=O)[C@H](CCCN=C(N)N)NC(=O)[C@H](CC(C)C)NC(=O)[C@@H](Cc1c[nH]c2ccccc12)NC(=O)[C@H](Cc1ccc(O)cc1)NC(=O)[C@H](CO)NC(=O)[C@H](Cc1ccc(O)cc1)NC(=O)CCc1ccc(Cl)cc1 ({Propanoyl(3-(4-Cl-Ph))}-YSY[dW]LRP-NHEt)
2 | 0.022 | CCNC(=O)[C@@H]1CCCN1C(=O)[C@H](CCCN=C(N)N)NC(=O)[C@H](CC(C)C)NC(=O)[C@@H](Cc1c[nH]c2ccccc12)NC(=O)[C@H](Cc1ccc(O)cc1)NC(=O)[C@H](CO)NC(=O)[C@H](Cc1ccc(O)cc1)NC(=O)CCc1ccc(F)cc1
3 | 0.016 | CC(C)C[C@H](NC(=O)[C@@H](CCCCNC(=O)c1cccnc1)NC(=O)[C@H](Cc1ccc(O)cc1)N(C)C(=O)[C@H](CO)NC(=O)[C@H](Cc1cccc2ccccc12)NC(=O)CCc1ccc(F)cc1)C(=O)N[C@@H](CCCCNC(C)C)C(=O)N1CCC[C@@H]1C(N)=O
4 | 0.012 | CCNC(=O)[C@H]1CCCN1C(=O)[C@H](CCCN=C(N)N)NC(=O)[C@H](CC(C)C)NC(=O)[C@@H](Cc1c[nH]c2ccccc12)NC(=O)[C@H](Cc1ccc(O)cc1)NC(=O)[C@H](CO)NC(=O)[C@@H]1CCCN1C(=O)CCc1ccc(F)cc1
5 | 0.023 | CCNC(=O)[C@H]1CCCN1C(=O)[C@H](CCCN=C(N)N)NC(=O)[C@H](CC(C)C)NC(=O)[C@@H](CCCCNC(=O)c1cccnc1)NC(=O)[C@H](Cc1ccc(O)cc1)NC(=O)[C@H](CO)NC(=O)[C@H](Cc1c[nH]c2ccccc12)NC(=O)CCc1ccc(F)cc1
6 | 17 | CCNC(=O)[C@@H]1CCCN1C(=O)[C@H](CCCN=C(N)N)NC(=O)[C@H](CC(C)C)NC(=O)[C@@H](Cc1c[nH]c2ccccc12)NC(=O)[C@H](Cc1ccc(O)cc1)NC(=O)[C@H](CO)NC(=O)[C@H](Cc1c[nH]c2ccccc12)NC(=O)c1cc2ccccc2[nH]1
7 | 0.033 | CCNC(=O)[C@H]1CCCN1C(=O)[C@H](CCCN=C(N)N)NC(=O)[C@H](CC(C)C)NC(=O)[C@@H](Cc1c[nH]c2ccccc12)NC(=O)[C@H](Cc1ccc(O)cc1)N(C)C(=O)[C@H](CO)NC(=O)[C@H](Cc1c[nH]c2ccccc12)NC(=O)CCc1ccc(F)cc1
8 | 0.537 | CC(C)C[C@H](NC(=O)[C@@H](CCCCNC(=O)c1cccnc1)NC(=O)[C@H](Cc1ccc(O)cc1)N(C)C(=O)[C@H](CO)NC(=O)[C@H](Cc1cccc2ccccc12)NC(=O)CCc1ccc(F)cc1)C(=O)N[C@@H](CCCCNC(C)C)C(=O)N1CCC[C@@H]1C(=O)O
9 | 0.02 | CC(C)C[C@H](NC(=O)[C@@H](CCCCNC(=O)c1cccnc1)NC(=O)[C@H](Cc1ccc(O)cc1)N(C)C(=O)[C@H](CO)NC(=O)[C@@H](Cc1cccc2ccccc12)NC(=O)CCc1ccc(F)cc1)C(=O)N[C@@H](CCCCNC(C)C)C(=O)N1CCC[C@H]1C(=O)N[C@H](C)C(N)=O ({Propanoyl(3-(4-F-phenyl))}-[d1Nal]S[NMeY][dK](Nicotinoyl)L[Lys(iPr)]P[dA]-NH2)
